Holding throughout (format): functional
Conditions in all cases: read-out: Activity

The test system of assay [1] is K562. Briefly: Growth inhibition of human K562 cells assessed as cell growth at 10 uM incubated for 48 hrs by sulforhodamine B assay relative to control. The procedure, abridged:
(§1)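 Submitted to the NCI Developmental Therapeutics Program for the NCI60 human tumour cell line panel. First screen at a single 10 µM concentration. Read-out is growth relative to untreated control cells set at 100%.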

Assay [2] deals with SR. Briefly: Growth inhibition of human SR cells assessed as cell growth at 10 uM incubated for 48 hrs by sulforhodamine B assay relative to control. The gist of the method:
(§2)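 Run by the NCI Developmental Therapeutics Program as part of its 60-line human tumour panel. Each compound tested at a single 10 µM dose. Growth expressed as % relative to untreated control cells (100%).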

The subject of assay [3] is NCI-H226. Briefly: Growth inhibition of human NCI-H226 cells assessed as cell growth at 10 uM incubated for 48 hrs by sulforhodamine B assay relative to control. The gist of the method: as §1
Assay [4] relates to NCI-H322M. Briefly: Growth inhibition of human NCI-H322M cells assessed as cell growth at 10 uM incubated for 48 hrs by sulforhodamine B assay relative to control. The procedure, abridged:
as §1

In assay [5] the test system is NCI-H460. Briefly: Growth inhibition of human NCI-H460 cells assessed as cell growth at 10 uM incubated for 48 hrs by sulforhodamine B assay relative to control. The procedure, abridged: as §1
Assay [6] deals with COLO 205. Briefly: Growth inhibition of human COLO 205 cells assessed as cell growth at 10 uM incubated for 48 hrs by sulforhodamine B assay relative to control. The gist of the method: (§3)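 NCI Developmental Therapeutics Program NCI60 panel. Compounds that were active in the 10 µM one-dose screen went on to dose–response testing. Growth at each concentration is expressed relative to untreated control (100%). GI50 (concentration giving 50% of maximal inhibition of proliferation) and TGI (concentration giving total growth inhibition) were derived from the curves.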

Assay [7] relates to HCT-116. Briefly: Growth inhibition of human HCT-116 cells assessed as cell growth at 10 uM incubated for 48 hrs by sulforhodamine B assay relative to control. The gist of the method:
as §1

Assay [8] concerns HCT-15. Briefly: Growth inhibition of human HCT-15 cells assessed as cell growth at 10 uM incubated for 48 hrs by sulforhodamine B assay relative to control. The gist of the method: as §1
For assay [9], the system named is SW-620. Briefly: Growth inhibition of human SW-620 cells assessed as cell growth at 10 uM incubated for 48 hrs by sulforhodamine B assay relative to control. The gist of the method:
as §2

Assay [10] concerns SF-268. Briefly: Growth inhibition of human SF-268 cells assessed as cell growth at 10 uM incubated for 48 hrs by sulforhodamine B assay relative to control. The gist of the method:
as §2

In assay [11] the test system is SNB-75. Briefly: Growth inhibition of human SNB-75 cells assessed as cell growth at 10 uM incubated for 48 hrs by sulforhodamine B assay relative to control. The gist of the method:
as §2

The subject of assay [12] is SK-MEL-28. Briefly: Growth inhibition of human SK-MEL-28 cells assessed as cell growth at 10 uM incubated for 48 hrs by sulforhodamine B assay relative to control. The gist of the method: as §2
Assay [13] deals with OVCAR-4. Briefly: Growth inhibition of human OVCAR-4 cells assessed as cell growth at 10 uM incubated for 48 hrs by sulforhodamine B assay relative to control. The gist of the method:
as §2

Assay [14] has as its system NCI/ADR-RES. Briefly: Growth inhibition of human NCI/ADR-RES cells assessed as cell growth at 10 uM incubated for 48 hrs by sulforhodamine B assay relative to control. The procedure, abridged: as §1
Assay [15] deals with ACHN. Briefly: Growth inhibition of human ACHN cells assessed as cell growth at 10 uM incubated for 48 hrs by sulforhodamine B assay relative to control. The gist of the method:
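NCI Developmental Therapeutics Program NCI60 human tumour cell line panel, one-dose primary screen with every compound at 10 µM. Growth is expressed as % of untreated control cells (100%).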

Assay [16] relates to CAKI-1. Briefly: Growth inhibition of human CAKI-1 cells assessed as cell growth at 10 uM incubated for 48 hrs by sulforhodamine B assay relative to control. The gist of the method: as §3
In assay [17] the test system is PC-3. Briefly: Growth inhibition of human PC-3 cells assessed as cell growth at 10 uM incubated for 48 hrs by sulforhodamine B assay relative to control. The procedure, abridged:
as §2

In assay [18] the test system is MCF7. Briefly: Growth inhibition of human MCF7 cells assessed as cell growth at 10 uM incubated for 48 hrs by sulforhodamine B assay relative to control. The gist of the method: as §1
Assay [19] deals with Hs-578T. Briefly: Growth inhibition of human Hs-578T cells assessed as cell growth at 10 uM incubated for 48 hrs by sulforhodamine B assay relative to control. The gist of the method: as §1
In assay [20] the test system is NCI-H522. Briefly: Growth inhibition of human NCI-H522 cells assessed as cell growth at 10 uM incubated for 48 hrs by sulforhodamine B assay relative to control. The gist of the method:
as §1

In assay [21] the test system is SK-MEL-2. Briefly: Growth inhibition of human SK-MEL-2 cells assessed as cell growth at 10 uM incubated for 48 hrs by sulforhodamine B assay relative to control. The gist of the method: as §2
For assay [22], the system named is TK-10. Briefly: Growth inhibition of human TK-10 cells assessed as cell growth at 10 uM incubated for 48 hrs by sulforhodamine B assay relative to control. The procedure, abridged: as §2

Molecules are shown by their SMILES.

This passage reports growth results from ChEMBL document CHEMBL4715736, “Identification of anticancer agents based on the thieno[2,3-b]pyridine and 1H-pyrazole molecular scaffolds” (2016).

In the case of `COc1ccc(-c2ccn(S(=O)(=O)c3ccc(C)cc3)n2)cc1`, the growth at 10 µM is 75.4% in [1]; 79.2% in assay [2]; 68.5% in assay [3]; 96.7% in assay [4]; 81% in [5]; 112% in assay [6]. Besides, the growth at 10 µM in assay [7] came out at 73.5%; in assay [8], 84.2%; in [9] it was 90.2%; in [10], 95.9%; in assay [11], 92.5%; in assay [12] it was 103%. Moreover, the growth at 10 µM was determined as 62% in [13]; 78.7% in [14]; 91.6% in [15]; 69.5% in [16]; 81.2% in [17]; 88.3% in assay [18]. Also, in assay [19], the growth at 10 µM was found to be 96%.
On to `CC(=O)Nc1ccc(S(=O)(=O)n2ccc(-c3ccc4c(c3)CCC(C)(C)O4)n2)cc1`, for which the growth at 10 µM in assay [1] came to 36.7%; in [2], 56.4%; in assay [3], 52.4%; in [4] it was 89%; in assay [5] it was 41.4%; in assay [20], 54%. Further, the growth at 10 µM in assay [6] was found to be 88.8%; in assay [7], 29.9%; in assay [8] it was 59.3%; in [9] it was 82.5%; in assay [10], 77.2%; in [11] it was 81.5%. Further, the growth at 10 µM in assay [21] was 53.5%; in [12] it was 93.1%; in assay [13], 46.2%; in assay [14], 56.9%; in assay [15], 79.3%; in [16] it was 48.8%. Further, the growth at 10 µM was 55.1% in [22], 44.4% in [17], 66.2% in assay [18] and 102% in assay [19].
As for `COc1ccc(S(=O)(=O)n2ccc(-c3ccc(OC(C)C)cc3)n2)cc1`, the growth at 10 µM in assay [1] turned out to be 53.6%; in assay [2], 75.7%; in assay [3], 78.8%; in [4], 99.3%; in [5], 84.5%; in assay [6] it was 111%. Moreover, the growth at 10 µM in assay [7] was determined as 79%; in assay [8], 87.6%; in assay [9] it was 86.3%; in [10], 100%; in assay [11] it was 96.9%; in assay [12], 95.3%. For the same compound, the growth at 10 µM in assay [13] turned out to be 67.7%; in [14], 81.3%; in assay [15], 95.8%; in assay [16], 66%; in assay [17], 73.2%; in assay [18], 93.8%. The growth at 10 µM in [19] was 95.5%.
As for `CC1(C)CCc2cc(-c3ccn(S(=O)(=O)c4ccc(C(F)(F)F)cc4)n3)ccc2O1`, the growth at 10 µM in [1] was determined as 76.8%; in assay [2], 69.8%; in assay [3], 75.6%; in assay [4] it was 105%; in assay [5] it was 92%; in [6], 108%. Also, the growth at 10 µM in assay [7] came out at 80.6%; in assay [8], 87.4%; in [9] it was 90.2%; in assay [10], 104%; in assay [11], 93.5%; in [12], 99.6%. In addition, the growth at 10 µM in assay [13] amounted to 71.3%; in assay [14], 92.4%; in assay [15], 101%; in [16] it was 76.7%; in [17] it was 76.6%; in assay [18], 84.9%. In addition, the growth at 10 µM in [19] is 101%.
Regarding `Cc1cc(C)cc(S(=O)(=O)n2ccc(-c3ccc4c(c3)CCC(C)(C)O4)n2)c1`, the growth at 10 µM amounted to 85.8% in assay [1]; 76.5% in assay [2]; 66.8% in [3]; 92% in [4]; 84.4% in [5]; 103% in assay [6]. Also, the growth at 10 µM in assay [7] is 77.8%; in [8], 82.3%; in assay [9], 88.3%; in assay [10] it was 88.3%; in [11], 87.2%; in assay [12], 102%. Also, the growth at 10 µM is 67.3% in assay [13]; 79% in assay [14]; 92.8% in assay [15]; 72.5% in assay [16]; 82.4% in assay [17]; 81.5% in assay [18]. In addition, the growth at 10 µM in assay [19] was found to be 92.7%.
For the compound `CC1(C)CCc2cc(-c3ccn(S(=O)(=O)c4ccccc4)n3)ccc2O1`, the growth at 10 µM came to 10% in assay [1]; 56.7% in [2]; 69.7% in assay [3]; 91.7% in assay [4]; 72.8% in assay [5]; 96.1% in assay [6]. The growth at 10 µM in [7] stood at 62.7%; in assay [8], 64.9%; in [9], 71%; in assay [10], 85.4%; in [11], 78.9%; in assay [12] it was 97.2%. Also, the growth at 10 µM is 64.2% in assay [13]; 76% in [14]; 90.1% in assay [15]; 62.9% in assay [16]; 61.8% in assay [17]; 76.1% in [18]. The growth at 10 µM in [19] amounted to 90.1%.
Regarding `COc1ccc(-c2ccn(S(=O)(=O)c3ccc(OC)cc3)n2)cc1`, the growth at 10 µM came out at 57% in assay [1]; 57.8% in [2]; 70.9% in assay [3]; 98.3% in assay [4]; 75% in assay [5]; 118% in assay [6]. The growth at 10 µM is 60.3% in assay [7]; 83% in [8]; 82.1% in [9]; 95.6% in [10]; 88.9% in assay [11]; 99.2% in [12]. Besides, the growth at 10 µM in [13] was determined as 63%; in assay [14], 88.4%; in assay [15], 90.6%; in assay [16], 66.2%; in assay [17], 65.8%; in assay [18], 97.9%. In [19], the growth at 10 µM worked out at 93.6%.
Consider `COc1ccc(S(=O)(=O)n2ccc(-c3ccc4c(c3)CCC(C)(C)O4)n2)cc1OC`, for which the growth at 10 µM in [1] was 53%; in assay [2], 60.2%; in assay [3], 59%; in [4] it was 89.5%; in [5] it was 69.6%; in assay [20] it was 65.8%. The growth at 10 µM in assay [6] came out at 87.1%; in [7], 61.5%; in assay [8], 71.9%; in assay [9], 79.9%; in [10], 85.3%; in assay [11], 84.6%. Besides, the growth at 10 µM in [21] was 56.1%; in assay [12], 91%; in assay [13], 46%; in [14], 56.5%; in assay [15], 78%; in assay [16], 58.3%. Moreover, the growth at 10 µM in [22] turned out to be 72.1%; in [17], 69.5%; in [18] it was 64.3%; in [19], 91.5%.
